ChEMBL document CHEMBL2086252, “Syntheses and evaluation of anticonvulsant activity of novel branched alkyl carbamates” (J Med Chem, 2012)
Active and inactive are the calls of the source. The calls are words filed in the database; no cut-off is given here.

Tests used:
[1] = Neurotoxicity in po dosed Sprague-Dawley albino rat assessed as minimal motor impairment by rotarod test; type: toxicity, organism-based; details: in vivo
How it was run: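 Rats dosed orally; 4 rats per time point after dosing. Neurotoxicity was scored as motor impairment or sedation and reported as number of animals affected over number tested.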

[2] = system: Mus musculus; test: Anticonvulsant activity in albino CF1 mouse assessed as protection against subcutaneous metrazol-induced seizures at 30 mg/kg, ip after 0.5 hrs; type: functional, organism-based; set-up: dose 30 mg/kg
How it was run: (§1)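 Mice dosed ip at 30, 100 or 300 mg/kg, then tested 0.5 h and 4 h after administration in the MES or scMet test. Protection was recorded as animals protected over animals tested. Neurotoxicity was recorded as motor impairment or sedation, as animals affected over animals tested.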

[3] = system: Mus musculus; test: Anticonvulsant activity in albino CF1 mouse assessed as protection against subcutaneous metrazol-induced seizures at 300 mg/kg, ip after 0.5 hrs; type: functional, organism-based; set-up: dose 300 mg/kg; how it was run: as §1
[4] = system: Mus musculus; test: Anticonvulsant activity in albino CF1 mouse assessed as protection against subcutaneous metrazol-induced seizures at 30 mg/kg, ip after 4 hrs; type: functional, organism-based; set-up: dose 30 mg/kg; how it was run: as §1
[5] = system: Mus musculus; test: Anticonvulsant activity in albino CF1 mouse assessed as protection against subcutaneous metrazol-induced seizures at 100 mg/kg, ip after 4 hrs; type: functional, organism-based; set-up: dose 100 mg/kg; how it was run: as §1
[6] = system: Mus musculus; test: Anticonvulsant activity in albino CF1 mouse assessed as protection against subcutaneous metrazol-induced seizures at 300 mg/kg, ip after 4 hrs; type: functional, organism-based; set-up: dose 300 mg/kg; how it was run: as §1
[7] = system: Mus musculus; test: Anticonvulsant activity in albino CF1 mouse assessed as protection against maximal electroshock-induced seizures at 30 mg/kg, ip after 0.5 hrs; type: functional, organism-based; set-up: dose 30 mg/kg; how it was run: as §1
[8] = system: Mus musculus; test: Anticonvulsant activity in albino CF1 mouse assessed as protection against maximal electroshock-induced seizures at 100 mg/kg, ip after 0.5 hrs; type: functional, organism-based; set-up: dose 100 mg/kg; how it was run: as §1
[9] = system: Mus musculus; test: Anticonvulsant activity in albino CF1 mouse assessed as protection against maximal electroshock-induced seizures at 300 mg/kg, ip after 0.5 hrs; type: functional, organism-based; set-up: dose 300 mg/kg; how it was run: as §1
[10] = system: Mus musculus; test: Anticonvulsant activity in albino CF1 mouse assessed as protection against maximal electroshock-induced seizures at 30 mg/kg, ip after 4 hrs; type: functional, organism-based; set-up: dose 30 mg/kg; how it was run: as §1
[11] = system: Mus musculus; test: Anticonvulsant activity in albino CF1 mouse assessed as protection against maximal electroshock-induced seizures at 100 mg/kg, ip after 4 hrs; type: functional, organism-based; set-up: dose 100 mg/kg; how it was run: as §1
[12] = system: Mus musculus; test: Anticonvulsant activity in albino CF1 mouse assessed as protection against maximal electroshock-induced seizures at 300 mg/kg, ip after 4 hrs; type: functional, organism-based; set-up: dose 300 mg/kg; how it was run: as §1
[13] = system: Mus musculus; test: Neurotoxicity in albino CF1 mouse assessed as minimal motor impairment at 30 mg/kg, ip after 0.5 hrs by rotarod test; type: toxicity, organism-based; set-up: dose 30 mg/kg, route intraperitoneal; details: in vivo; how it was run: as §1
[14] = system: Mus musculus; test: Neurotoxicity in albino CF1 mouse assessed as minimal motor impairment at 300 mg/kg, ip after 0.5 hrs by rotarod test; type: toxicity, organism-based; set-up: dose 300 mg/kg, route intraperitoneal; details: in vivo; how it was run: as §1
[15] = system: Mus musculus; test: Neurotoxicity in albino CF1 mouse assessed as minimal motor impairment at 30 mg/kg, ip after 4 hrs by rotarod test; type: toxicity, organism-based; set-up: dose 30 mg/kg, route intraperitoneal; details: in vivo; how it was run: as §1
[16] = system: Mus musculus; test: Neurotoxicity in albino CF1 mouse assessed as minimal motor impairment at 100 mg/kg, ip after 4 hrs by rotarod test; type: toxicity, organism-based; set-up: dose 100 mg/kg, route intraperitoneal; details: in vivo; how it was run: as §1
[17] = system: Mus musculus; test: Neurotoxicity in albino CF1 mouse assessed as minimal motor impairment at 300 mg/kg, ip after 4 hrs by rotarod test; type: toxicity, organism-based; set-up: dose 300 mg/kg, route intraperitoneal; details: in vivo; how it was run: as §1
[18] = system: Rattus norvegicus; test: Anticonvulsant activity in Sprague-Dawley albino rat assessed as protection against maximal electroshock-induced seizures at 30 mg/kg, po after 15 mins; type: functional, organism-based; set-up: dose 30 mg/kg
How it was run: (§2)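 Rats dosed orally. Anti-MES protection was scored as animals protected over animals tested at each time after dosing. Neurotoxicity was scored as motor impairment or sedation, as animals affected over animals tested.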

[19] = system: Rattus norvegicus; test: Anticonvulsant activity in Sprague-Dawley albino rat assessed as protection against maximal electroshock-induced seizures at 30 mg/kg, po after 30 mins; type: functional, organism-based; set-up: dose 30 mg/kg; how it was run: as §2
[20] = system: Rattus norvegicus; test: Anticonvulsant activity in Sprague-Dawley albino rat assessed as protection against maximal electroshock-induced seizures at 30 mg/kg, po after 1 hr; type: functional, organism-based; set-up: dose 30 mg/kg; how it was run: as §2
[21] = system: Rattus norvegicus; test: Anticonvulsant activity in Sprague-Dawley albino rat assessed as protection against maximal electroshock-induced seizures at 30 mg/kg, po after 4 hrs; type: functional, organism-based; set-up: dose 30 mg/kg; how it was run: as §2
[22] = system: Rattus norvegicus; test: Neurotoxicity in Sprague-Dawley albino rat assessed as minimal motor impairment at 30 mg/kg, po by rotarod test; type: toxicity, organism-based; set-up: dose 30 mg/kg, route oral; details: in vivo; how it was run: as §2
[23] = system: Rattus norvegicus; test: Anticonvulsant activity in po dosed Sprague-Dawley albino rat assessed as protection against maximal electroshock-induced seizures; type: functional
How it was run: (§3)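 Quantitative testing: rats dosed orally or ip in MES and scMet tests, and mice dosed ip, including the 6 Hz (32 mA) psychomotor seizure test. ED50 and TD50 were reported in mg/kg with ranges in parentheses. Protective index was calculated as TD50/ED50.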

[24] = system: Mus musculus; test: Anticonvulsant activity in ip dosed albino CF1 mouse assessed as protection against maximal electroshock-induced seizures; type: functional; how it was run: as §3
[25] = system: Rattus norvegicus; test: Protective index, ratio of TD50 for po dosed Sprague-Dawley albino rat by rotarod test to ED50 for po dosed Sprague-Dawley albino rat by maximal electroshock seizures test; type: functional
How it was run: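 Protective index calculated as TD50/ED50, with TD50 and ED50 taken from the same species and dosing route.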

[26] = Neurotoxicity in ip dosed albino CF1 mouse assessed as minimal motor impairment by rotarod test; type: toxicity, organism-based; details: in vivo; how it was run: as §3
[27] = system: Rattus norvegicus; test: Anticonvulsant activity in ip dosed Sprague-Dawley albino rat assessed as protection against pilocarpine-induced status epilepticus after 0.5 hrs; type: functional
How it was run: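 Pilocarpine status epilepticus model in rats. Number and severity of convulsive seizures were observed behaviourally.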

[28] = system: Rattus norvegicus; test: Neurotoxicity in pilocarpine-induced status epilepticus Sprague-Dawley albino rat model assessed as minimal motor impairment at 200 mg/kg, ip after 0.5 hrs by rotarod test; type: toxicity, organism-based; set-up: dose 200 mg/kg, route intraperitoneal; details: in vivo
How it was run: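 Rat pilocarpine status epilepticus model: test carbamate given at 0 or 30 min after the first observed Racine stage 3 motor seizure, which marks SE onset. Neurotoxicity was scored within the same model.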

[29] = system: Mus musculus; test: Anticonvulsant activity in albino CF1 mouse assessed as protection against maximal electroshock-induced seizures at 3 mg/kg, ip after 0.5 hrs; type: functional, organism-based; set-up: dose 3 mg/kg
[30] = system: Mus musculus; test: Anticonvulsant activity in albino CF1 mouse assessed as protection against maximal electroshock-induced seizures at 10 mg/kg, ip after 0.5 hrs; type: functional, organism-based; set-up: dose 10 mg/kg
[31] = system: Mus musculus; test: Neurotoxicity in albino CF1 mouse assessed as minimal motor impairment at 3 mg/kg, ip after 0.5 hrs by rotarod test; type: toxicity, organism-based; set-up: dose 3 mg/kg, route intraperitoneal; details: in vivo
[32] = system: Mus musculus; test: Neurotoxicity in albino CF1 mouse assessed as minimal motor impairment at 10 mg/kg, ip after 0.5 hrs by rotarod test; type: toxicity, organism-based; set-up: dose 10 mg/kg, route intraperitoneal; details: in vivo

Question: For `NC(=O)OCCc1ccccc1` [PHENYLETHYL CARBAMATE], which TD50 [1] is on record?
Answer: < 400 mg/kg

Question: What about the Activity [2] of the same compound?
Answer: inactive

Question: And the Activity [3]?
Answer: Active

Question: And the Activity [4]?
Answer: inactive

Question: What about the Activity [5] of the same compound?
Answer: inactive

Question: What about the Activity [6] of the same compound?
Answer: inactive

Question: And the Activity [7]?
Answer: Active

Question: What about the Activity [8] of the same compound?
Answer: Active

Question: What about the Activity [9] of the same compound?
Answer: Active

Question: What about the Activity [10] of the same compound?
Answer: inactive

Question: And the Activity [11]?
Answer: inactive

Question: What about the Activity [12] of the same compound?
Answer: Active

Question: And the Activity [13]?
Answer: Non-toxic

Question: And the Activity [14]?
Answer: Toxic

Question: What about the Activity [15] of the same compound?
Answer: Non-toxic

Question: And the Activity [16]?
Answer: Non-toxic

Question: And the Activity [17]?
Answer: Non-toxic

Question: And the Activity [18]?
Answer: Active

Question: And the Activity [19]?
Answer: Active

Question: What about the Activity [20] of the same compound?
Answer: Active

Question: What about the Activity [21] of the same compound?
Answer: inactive

Question: What about the Activity [22] of the same compound?
Answer: Non-toxic

Question: What about the ED50 [23] of the same compound?
Answer: 16 mg/kg

Question: And the ED50 [24]?
Answer: 18 mg/kg

Question: And the “Ratio TD50/ED50” value [25]?
Answer: <25

Question: What about the TD50 [26] of the same compound?
Answer: 114 mg/kg

Question: And the ED50 [27]?
Answer: 105 mg/kg

Question: What about the ED97 [27] of the same compound?
Answer: 221 mg/kg

Question: What about the Activity [28] of the same compound?
Answer: Toxic

Question: And the Activity [29]?
Answer: inactive

Question: And the Activity [30]?
Answer: inactive

Question: What about the Activity [31] of the same compound?
Answer: Non-toxic

Question: And the Activity [32]?
Answer: Non-toxic
